From PubChem BioAssay
Sampled rows, rich in hits. Any-hit rate of the full collection: about 4%.
Mdm2-MdmX inh: inhibitors of human Mdm2/MdmX interaction. O15151+Q00987. SaOS-2 split-luciferase Mdm2/MdmX complementation, luminescence. inhibition, % at 8 µM. 330,000 compounds, 3% hits;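 active means inhibition of at least 50% at 8 µM in the primary screen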
UPR XBP1 act: adaptive UPR (XBP1) activation. 330,000 compounds, 0.33% hits. activation, % at 20 µM. CHO-XBP1 luciferase reporter, IRE1-XBP1 UPR activation, luminescence; percent of tunicamycin response, DMSO as zero. AID 463104;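 active means versus positive control, 20 µM dose yields 30% or more activation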
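Material: CHO-XBP1 cells stably carrying IRE1-XBP1-driven luciferase reporter | Medium: F12 with 10% serum | Compound dosing: 20 µM single concentration, DMSO 1% | Incubation: Overnight seeding at 37 °C, 6 h compound treatment at 37 °C | Detection: Steady-Glo luminescence read | Read-out basis: % activation of reporter signal versus tunicamycin and DMSO controls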
ABHD5-PLIN5 inh: blocks binding of human ABHD5 to perilipin-5; Q00G26+Q8WTS1; Split G. princeps luciferase complementation, luminescence, 4 h; inhibition, % at 4 µM; 360,000 compounds, 0.78% hits;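 active means inhibition above the mean inhibition across every tested compound plus 3 SD, cut at about 22% in these data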
Target sequence (Q00G26 whole entry, looked up): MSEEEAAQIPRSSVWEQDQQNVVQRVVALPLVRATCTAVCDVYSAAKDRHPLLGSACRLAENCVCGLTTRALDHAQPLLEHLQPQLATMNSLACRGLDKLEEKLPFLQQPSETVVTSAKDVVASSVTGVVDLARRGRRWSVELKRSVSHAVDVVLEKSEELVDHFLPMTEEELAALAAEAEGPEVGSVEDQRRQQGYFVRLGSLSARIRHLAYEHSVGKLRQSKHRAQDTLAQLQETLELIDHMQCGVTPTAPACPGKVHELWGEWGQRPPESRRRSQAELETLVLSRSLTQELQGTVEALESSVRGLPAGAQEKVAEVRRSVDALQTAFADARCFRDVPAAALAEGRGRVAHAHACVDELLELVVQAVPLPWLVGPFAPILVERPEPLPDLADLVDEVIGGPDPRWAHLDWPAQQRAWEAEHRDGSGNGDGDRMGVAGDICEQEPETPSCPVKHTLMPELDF
Target sequence (Q8WTS1 whole entry, looked up): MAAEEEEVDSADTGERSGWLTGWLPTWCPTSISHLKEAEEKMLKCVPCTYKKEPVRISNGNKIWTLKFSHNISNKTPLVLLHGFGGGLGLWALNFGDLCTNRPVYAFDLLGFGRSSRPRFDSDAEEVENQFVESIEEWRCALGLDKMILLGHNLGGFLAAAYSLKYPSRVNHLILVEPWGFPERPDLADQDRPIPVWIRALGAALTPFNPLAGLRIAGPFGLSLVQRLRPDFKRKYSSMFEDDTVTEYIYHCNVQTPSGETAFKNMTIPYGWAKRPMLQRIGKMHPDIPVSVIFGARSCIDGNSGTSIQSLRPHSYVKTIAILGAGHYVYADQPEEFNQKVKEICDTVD
UPR CHOP act: activators of apoptotic arm of unfolded protein response (CHOP); CHO-CHOP luciferase reporter, UPR activation, luminescence; percent of tunicamycin response over DMSO baseline; activation, % at 10 µM; 330,000 compounds, 0.34% hits; AID 449763;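 active means at 10 µM dose, activation of 40% or more, normalized to positive control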
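System: CHO-CHOP luciferase reporter cell line; amount: 500 cells/well; buffer or medium: F12 medium containing 10% fetal bovine serum; incubation: 6 h compound exposure at 37 °C after overnight seeding; measured by: luciferase luminescence after 10 min with Steady-Glo reagent; evaluation: % reporter activation, DMSO baseline versus tunicamycin full activation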
Granule exo inh: blocks lytic granule exocytosis | TALL-104 LAMP-1 surface exposure, flow cytometry; cells stimulated with thapsigargin and PMA | inhibition, % at 10 µM | 360,000 compounds, 0.66% hits;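 active means inhibition above about 55%, limit read from the data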
Granule exo CP1: blocks lytic granule exocytosis. shares compounds with Granule exo inh. TALL-104 cells, LAMP-1 externalization, flow cytometry; stimulated with PMA plus thapsigargin. inhibition, % at 10 µM. 1,500 compounds, 11% hits; in the data active means inhibition above about 60%
Numbers stand for hits; n = inactive; x = no result shown.

SMILES | Mdm2-MdmX inh | UPR XBP1 act | ABHD5-PLIN5 inh | UPR CHOP act | Granule exo inh | Granule exo CP1
CCC1Sc2ccc(S(=O)(=O)N3CCN(c4ccccc4)CC3)cc2NC1=O (configuration not stated) | n | n | n | n | 71 | n
CCOc1ccc(C2Nc3cccc4cccc(c34)N2)cc1OC | n | n | n | n | 55.5 | n
O=C(NC(=S)Nc1ccc(CN2CCOCC2)cc1)c1ccc(-c2cccc(Cl)c2)o1 | n | n | n | n | 58.3 | n
O=C(NCc1ccco1)c1cc(-c2cccs2)nc2ccccc12 | n | n | n | n | n | x
COCCn1c(=O)[nH]c(=O)c2c1nc(-c1ccc(-c3ccc(Cl)cc3[N+](=O)[O-])o1)n2Cc1ccccc1 | n | n | n | n | n | x
Cc1cccc(-c2nc3c(c(SCC(=O)N(C)C)n2)CCCC3)c1 | n | n | n | n | n | x
O=C(CSc1nc(C2CC2)nc2ccccc12)Nc1ccccc1 | n | n | n | n | 78 | n
COC(=O)/C(=C\c1cc(OC)c(OC)c(OC)c1)c1nc2ccccc2[nH]1 | n | n | n | n | n | x
COc1ccc(Cl)cc1N(C(=O)c1ccco1)C(C(=O)NC1CCCC1)c1ccco1 (configuration not stated) | n | n | n | n | 64 | n
O=C1NC(c2ccc(Cl)cc2)Nc2ccccc21 (configuration not stated) | n | n | n | n | n | x
O=C(Nc1ccc2nc(-c3cccs3)c(-c3cccs3)nc2c1)N1CCOCC1 | n | n | n | n | 100.9 | 99.3
O=C(COC(=O)c1cccnc1Cl)NCc1cccs1 | n | n | n | n | n | x
CC1CCN(CC(=O)Nc2ccccc2Sc2ccccc2)CC1 | n | n | n | n | n | x
c1ccc(CSCc2cn3ccsc3n2)cc1 | n | n | n | n | n | x
COc1ccc([N+](=O)[O-])cc1N(CC(=O)N(C)C)S(C)(=O)=O | n | n | n | n | n | x
Fc1cccc(/C=N/Nc2nncc3ccccc23)c1 | n | n | n | n | n | x
COc1c(Cl)cnn(-c2ccccc2)c1=O | n | n | n | n | n | x
Cc1cc(OC(C)C(=O)N2CCN(c3ccc(F)cc3)CC2)c2c(C)c(C)c(=O)oc2c1 (configuration not stated) | n | n | n | n | 64 | n
CCOc1ccc2[nH]c(C)c(CN3CCN(C)CC3)c(=O)c2c1 | n | n | n | n | 68 | n
O=C(O)c1ccc(C=NNC(=O)c2cccc3ccccc23)cc1 | x | x | n | x | n | x
CC(=O)Nc1ccc(S(=O)(=O)N2CCC(NC(=O)C(Cc3ccc(C)cc3)NC(C)=O)CC2)cc1 (configuration not stated) | n | n | n | n | n | x
CCOc1ccc2cc(C(=O)NCc3ccccc3)c(=N)oc2c1 | n | n | n | n | n | x
O=C(CSc1nnc(NC2CCCCC2)s1)Nc1ccc2c(c1)C(=O)c1ccccc1C2=O | n | n | n | n | n | x
COC(=O)C1C(c2ccccc2)C(C(=O)OCc2ccco2)C1c1ccccc1 (configuration not stated) | n | n | n | n | 69 | n
Cc1cnc(C(=O)OCC(=O)NCCc2ccccc2)cn1 | n | n | n | n | 110 | n
SMILES | Mdm2-MdmX inh | UPR XBP1 act | ABHD5-PLIN5 inh | UPR CHOP act | Granule exo inh | Granule exo CP1
COc1ccc(-c2cc(NC(C)=O)c3ncc(-c4ccccc4)n3c2)c(OC)c1 | x | x | n | x | 94 | 96
COc1ccc(CCN2CCCC(CN(C)Cc3cc(OC)ccc3OC)C2)cc1 (configuration not stated) | n | n | n | n | 72 | n
Cc1cccc(CN2CCC(C(=O)Nc3cccc(-c4cccc(F)c4)c3)CC2)n1 | n | n | n | n | 62 | n
CCOC(=O)c1ccc(NC(=O)c2ccc(CN3CCc4ccccc4C3)cc2)cc1 | n | n | n | n | 70 | n
COc1ccc(CNC2CCN(Cc3ccccc3)CC2)cc1 | n | n | n | n | 60 | n
CCc1cccc2c(C(=O)CSc3nnc(-c4ccoc4C)n3C)c[nH]c12 | n | n | n | n | n | x
CCc1ccc(N(C(C)=O)C2C=CS(=O)(=O)C2)cc1 (configuration not stated) | n | n | n | n | 75 | n
Cn1c(N2CCOCC2)c(/C=N/OC(=O)c2ccc(F)cc2)c2ccccc21 | n | n | n | n | n | x
O=C(COc1ccccc1Cl)NNC(=O)c1cc(S(=O)(=O)N2CCOCC2)ccc1N1CCCC1 | n | n | n | n | n | x
CC(C)(C)NC(=O)C(=O)NCc1ccccn1 | n | n | n | n | n | x
COc1ccc(CNC(=O)C2CCN(C(=O)c3csc(Nc4ccc(C)cc4)n3)CC2)cc1 | n | n | n | n | 58 | n
Cc1ccc(C)c(CN2C(=O)CSc3ccc(C(=O)NCC(C)CN4CCC(C)CC4)cc32)c1 (configuration not stated) | n | n | n | n | 77 | n
CCN(CC)S(=O)(=O)c1cccc(C(=O)N[C@H](C(=O)OCC(=O)Nc2ccccc2)C(C)C)c1 | n | n | n | n | n | x
CN(CC1CCN(CCc2cccc(C(F)(F)F)c2)CC1)C(=O)c1ccccc1 | n | n | n | n | 56 | n
CN(C)CCCn1c2c3ccccc3ccc2c2oc(=O)c3ccccc3c21 | x | x | n | x | 56.3 | n
COc1ccc(NS(=O)(=O)c2cc(NC(=O)c3cnc(C)cn3)ccc2N2CCCC2)cc1 | n | n | n | n | n | x
CCOc1ccc2nc(N(CCCN(C)C)C(=O)c3ccc(S(=O)(=O)N4CCc5ccccc5C4)cc3)sc2c1 | n | n | n | n | 67.7 | 83.5
COc1ccc(OC)c(S(=O)(=O)NC2CCN(Cc3ccccc3)CC2)c1 | n | n | n | n | n | x
Cc1cc(CNC(=O)COc2ccc([N+](=O)[O-])cc2)c2ccccc2n1 | n | n | n | n | 60 | n
Cc1ccc(NC(=O)C2(C)CCN2C(=O)Cc2ccccc2)cc1C (configuration not stated) | x | x | n | x | n | x
OC1(c2cccc(C(F)(F)F)c2)CCN(c2ncnc3c2[nH]c2ccc(F)cc23)CC1 | x | x | n | x | 96 | 68
